Results: ChEMBL document CHEMBL2412973, “Design, synthesis, and anti-tumor activities of novel triphenylethylene-coumarin hybrids, and their interactions with Ct-DNA” (Bioorg Med Chem Lett, 2013)
Calls of active or inactive are those of the source. The calls are words filed in the database; no cut-off is given here.

Experiments:
[1] = system: DNA; experiment: Binding affinity to calf thymus DNA in phosphate buffer at pH 7.4 assessed as change in melting temperature at 5 uM after 10 mins by thermal denaturation method; format: nucleic-acid assay; conditions: Bos taurus
Method in brief: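 Thermal denaturation: Ct-DNA 5.0×10^-5 M with or without compound at 5.0×10^-6 M, phosphate buffer (1 mM, pH 7.4) with 5 mM NaCl and 4% DMSO; melting curves recorded, Tm taken as temperature at which half the DNA melts; ΔTm relative to free Ct-DNA.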

[2] = system: DNA; experiment: Binding affinity to calf thymus DNA in phosphate buffer at pH 7.4 at 5 uM after 10 mins by fluorescence spectroscopy; format: nucleic-acid assay; conditions: Bos taurus
Method in brief: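 Compound at 5.0×10^-6 M, excited at 329–336 nm depending on compound, titrated with Ct-DNA (0–90 μM) in 10 mM phosphate buffer pH 7.4, 50 mM NaCl, 4% DMSO, 25 °C; emission near 455 nm; F/F0 plotted against DNA concentration, Stern-Volmer analysis gives binding efficiency.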

[3] = system: DNA; experiment: Binding affinity to calf thymus DNA in phosphate buffer at pH 7.4 assessed as intercalation in DNA at 20 uM after 10 mins by circular dichroism method; format: nucleic-acid assay; conditions: Bos taurus
Method in brief: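 CD spectra of Ct-DNA (5.0×10^-5 M) with and without compound (2.0×10^-5 M) recorded in 10 mM phosphate buffer pH 7.4 containing 50 mM NaCl and 4% DMSO at 25 °C.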

[4] = system: DNA; experiment: Binding affinity to calf thymus DNA in phosphate buffer at pH 7.4 assessed as hypochromic effect at 1.0 x 10^-5 M by UV-visible spectroscopy; format: nucleic-acid assay; conditions: Bos taurus
Method in brief: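 Compound at 1.0×10^-5 M titrated with Ct-DNA (0–180 μM) in 10 mM phosphate buffer pH 7.4, 50 mM NaCl, 4% DMSO, 25 °C; UV-Vis absorption change at absorption maximum, hypochromicity percentage derived, binding fitted.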

[5] = system: A549; experiment: Antiproliferative activity against human A549 cells after 48 hrs by MTT assay; format: functional, cell-based; conditions: A549, 48 h
[6] = system: K562; experiment: Antiproliferative activity against human K562 cells after 48 hrs by MTT assay; format: functional, cell-based; conditions: K562, 48 h
[7] = system: MCF7; experiment: Antiproliferative activity against human MCF7 cells after 48 hrs by MTT assay; format: functional, cell-based; conditions: MCF7, 48 h
[8] = Cytotoxicity against mouse Osteoblasts at 100 uM after 48 hrs by MTT assay; format: cell-based; conditions: osteoblast
Method in brief: (§1)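 Primary osteoblasts isolated from newborn mouse skull, exposed to compound for 48 h; cell death measured by MTT; % cytotoxicity versus untreated cells, mean ± SEM of six replicates, significance by p-value.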

[9] = Cytotoxicity against mouse Osteoblasts at 40 uM after 48 hrs by MTT assay; format: cell-based; conditions: osteoblast; method in brief: as §1
[10] = Cytotoxicity against mouse Osteoblasts at 20 uM after 48 hrs by MTT assay; format: cell-based; conditions: osteoblast; method in brief: as §1
[11] = Cytotoxicity against mouse Osteoblasts at 1 uM after 48 hrs by MTT assay; format: cell-based; conditions: osteoblast; method in brief: as §1
[12] = Cytotoxicity against mouse Osteoblasts at 10 uM after 48 hrs by MTT assay; format: cell-based; conditions: osteoblast; method in brief: as §1
[13] = system: HL-60; experiment: Antiproliferative activity against human HL60 cells after 48 hrs by MTT assay; format: functional, cell-based; conditions: HL-60, 48 h
[14] = system: Bel-7402; experiment: Antiproliferative activity against human Bel7402 cells after 48 hrs by MTT assay; format: functional, cell-based; conditions: Bel-7402, 48 h

| SMILES | ΔTm [1] [°C] | Activity [2] | Activity [3] | Activity [4] [%] | IC50 [5] [µM] | IC50 [6] [µM] | IC50 [7] [µM] | Activity [8] [%] | Activity [9] [%] | Activity [10] [%] | Activity [11] [%] | Activity [12] [%] | IC50 [13] [µM] | IC50 [14] [µM] |
| --- | --- | --- | --- | --- | --- | --- | --- | --- | --- | --- | --- | --- | --- | --- |
| O=c1oc2cc(OCCN3CCCCC3)ccc2c(-c2ccc(OCCN3CCCCC3)cc2)c1-c1ccc(OCCN2CCCCC2)cc1 | 8.8 | 3.16 ×10⁴ /M | Active | 25 | 56.3 | 39.4 | 48.2 |  |  |  |  |  |  |  |
| O=c1oc2cc(OCCN3CCCCC3)ccc2c(-c2ccc(O)cc2)c1-c1ccccc1 |  |  |  |  | 91.2 | 81.2 | 86.6 |  |  |  |  |  |  |  |
| O=c1oc2cc(OCCN3CCOCC3)ccc2c(-c2ccc(OCCN3CCOCC3)cc2)c1-c1ccc(OCCN2CCOCC2)cc1 |  |  |  |  | > 100 | > 100 | > 100 |  |  |  |  |  |  |  |
| CCN(CC)CCOc1ccc(-c2c(-c3ccccc3)c(=O)oc3cc(OCCN(CC)CC)ccc23)cc1 |  |  |  |  | 8.31 | 3.79 | 7.9 | 42.2 | 20.6 | 12.2 | -3.1 | 3.2 | 3.98 | 8.04 |
| COc1ccc2c(-c3ccc(OCCN4CCCC4)cc3)c(-c3ccccc3)c(=O)oc2c1 |  |  |  |  | 89.8 | 93.3 | > 100 |  |  |  |  |  |  |  |
| O=c1oc2cc(O)ccc2c(-c2ccc(O)cc2)c1-c1ccccc1 | 1.1 | 5.41 ×10² /M | inactive | 8 | > 100 | > 100 | > 100 |  |  |  |  |  |  |  |
| O=c1oc2cc(OCCN3CCOCC3)ccc2c(-c2ccc(O)cc2)c1-c1ccccc1 |  |  |  |  | 94.1 | > 100 | > 100 |  |  |  |  |  |  |  |
| COc1ccc2c(-c3ccc(O)cc3)c(-c3ccccc3)c(=O)oc2c1 |  |  |  |  | > 100 | > 100 | > 100 |  |  |  |  |  |  |  |
| O=c1oc2cc(OCCN3CCCC3)ccc2c(-c2ccc(OCCN3CCCC3)cc2)c1-c1ccc(OCCN2CCCC2)cc1 |  |  |  |  | 86.3 | 75.3 | 92.8 |  |  |  |  |  |  |  |
| O=c1oc2cc(OCCN3CCCC3)ccc2c(-c2ccc(O)cc2)c1-c1ccccc1 |  |  |  |  | 54.3 | 44.5 | 50 |  |  |  |  |  |  |  |
| O=c1oc2cc(OCCN3CCCCC3)ccc2c(-c2ccc(OCCN3CCCCC3)cc2)c1-c1ccccc1 | 4.3 | 4.21 ×10³ /M | Active | 23 | 6.64 | 2.91 | 11.4 | 39.2 | 14.2 | 7.4 | -8 | -2.6 | 5.28 | 8.19 |
| CCN(CC)CCOc1ccc(-c2c(-c3ccccc3)c(=O)oc3cc(OC)ccc23)cc1 |  |  |  |  | 60.8 | 88.8 | 76.7 |  |  |  |  |  |  |  |
| CCN(CC)CCOc1ccc(-c2c(-c3ccc(OCCN(CC)CC)cc3)c3ccc(OCCN(CC)CC)cc3oc2=O)cc1 |  |  |  |  | 45.2 | 41.9 | 68.8 |  |  |  |  |  |  |  |
| O=c1oc2cc(O)ccc2c(-c2ccc(O)cc2)c1-c1ccc(O)cc1 |  |  |  |  | > 100 | > 100 | > 100 |  |  |  |  |  |  |  |
| CCN(CC)CCOc1ccc2c(-c3ccc(O)cc3)c(-c3ccccc3)c(=O)oc2c1 |  |  |  |  | > 100 | > 100 | > 100 |  |  |  |  |  |  |  |
| O=c1oc2cc(OCCN3CCOCC3)ccc2c(-c2ccc(OCCN3CCOCC3)cc2)c1-c1ccccc1 | 2 | 2.68 ×10² /M | Active | 13 | > 100 | > 100 | > 100 |  |  |  |  |  | > 100 | > 100 |
| CC/C(=C(\c1ccccc1)c1ccc(OCCN(C)C)cc1)c1ccccc1 [TAMOXIFEN] |  |  |  |  |  |  | 13.5 |  |  |  |  |  |  |  |
| O=c1oc2cc(OCCN3CCCC3)ccc2c(-c2ccc(OCCN3CCCC3)cc2)c1-c1ccccc1 |  |  |  |  | 6.31 | 4.58 | 12.3 | 36.1 | 18.2 | 10.1 | -5.1 | -6.7 | 5.93 | 8.66 |
| COc1ccc2c(-c3ccc(OCCN4CCCCC4)cc3)c(-c3ccccc3)c(=O)oc2c1 | 3.2 | 3.12 ×10³ /M | Active | 12 | 23.4 | 19.6 | 29.6 |  |  |  |  |  |  |  |
| COc1ccc2c(-c3ccc(OCCN4CCOCC4)cc3)c(-c3ccccc3)c(=O)oc2c1 |  |  |  |  | > 100 | > 100 | > 100 |  |  |  |  |  |  |  |
